Results published in ChEMBL document CHEMBL4138297, “N-Leucinyl Benzenesulfonamides as Structurally Simplified Leucyl-tRNA Synthetase Inhibitors” (ACS Med Chem Lett, 2018).
Values after ≈ are worked out from the molar mass of the structure shown. Active and inactive are the calls of the source. No cut-off for these calls is given here.

What was measured:
Leucine--tRNA ligase [1] = biological target: T1, Leucine--tRNA ligase (Escherichia coli (strain K12), UniProt P07813); assay: Displacement of IK-698 from Escherichia coli LeuRS by isothermal titration calorimetric calorimetry
T1 sequence (P07813 whole entry): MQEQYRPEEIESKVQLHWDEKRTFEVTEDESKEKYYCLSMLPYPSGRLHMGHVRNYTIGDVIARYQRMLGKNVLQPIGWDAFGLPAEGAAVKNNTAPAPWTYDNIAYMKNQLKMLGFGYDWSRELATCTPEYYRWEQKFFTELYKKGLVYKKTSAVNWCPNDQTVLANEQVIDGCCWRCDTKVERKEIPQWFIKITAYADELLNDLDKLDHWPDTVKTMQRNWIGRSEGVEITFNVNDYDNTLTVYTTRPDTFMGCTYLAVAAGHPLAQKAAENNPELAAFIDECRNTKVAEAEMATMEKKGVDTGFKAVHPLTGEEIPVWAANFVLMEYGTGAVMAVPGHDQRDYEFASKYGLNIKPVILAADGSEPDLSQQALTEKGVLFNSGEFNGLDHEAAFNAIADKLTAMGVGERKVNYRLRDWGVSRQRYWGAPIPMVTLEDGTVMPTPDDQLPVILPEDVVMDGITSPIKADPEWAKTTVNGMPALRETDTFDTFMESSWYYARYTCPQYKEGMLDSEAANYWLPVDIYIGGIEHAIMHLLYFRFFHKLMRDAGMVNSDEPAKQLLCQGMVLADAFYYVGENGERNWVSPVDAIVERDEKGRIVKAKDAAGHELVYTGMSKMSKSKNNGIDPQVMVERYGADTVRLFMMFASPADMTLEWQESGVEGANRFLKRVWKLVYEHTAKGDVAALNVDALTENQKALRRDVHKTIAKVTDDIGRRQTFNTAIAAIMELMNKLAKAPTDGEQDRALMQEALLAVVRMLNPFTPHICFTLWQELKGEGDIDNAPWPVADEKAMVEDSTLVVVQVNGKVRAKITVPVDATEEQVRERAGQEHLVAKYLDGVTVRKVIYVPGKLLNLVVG

Leucine--tRNA ligase [2] = biological target: T1, Leucine--tRNA ligase; assay: Inhibition of Escherichia coli LeuRS expressed in Escherichia coli M15 cells assessed as reduction in ATP consumption
Leucine--tRNA ligase [3] = biological target: T2, Leucine--tRNA ligase (Staphylococcus aureus (strain NCTC 8325), UniProt Q2FXH2); assay: Inhibition of Staphylococcus aureus LeuRS expressed in Escherichia coli M15 cells assessed as reduction in ATP consumption
T2 sequence (Q2FXH2 whole entry): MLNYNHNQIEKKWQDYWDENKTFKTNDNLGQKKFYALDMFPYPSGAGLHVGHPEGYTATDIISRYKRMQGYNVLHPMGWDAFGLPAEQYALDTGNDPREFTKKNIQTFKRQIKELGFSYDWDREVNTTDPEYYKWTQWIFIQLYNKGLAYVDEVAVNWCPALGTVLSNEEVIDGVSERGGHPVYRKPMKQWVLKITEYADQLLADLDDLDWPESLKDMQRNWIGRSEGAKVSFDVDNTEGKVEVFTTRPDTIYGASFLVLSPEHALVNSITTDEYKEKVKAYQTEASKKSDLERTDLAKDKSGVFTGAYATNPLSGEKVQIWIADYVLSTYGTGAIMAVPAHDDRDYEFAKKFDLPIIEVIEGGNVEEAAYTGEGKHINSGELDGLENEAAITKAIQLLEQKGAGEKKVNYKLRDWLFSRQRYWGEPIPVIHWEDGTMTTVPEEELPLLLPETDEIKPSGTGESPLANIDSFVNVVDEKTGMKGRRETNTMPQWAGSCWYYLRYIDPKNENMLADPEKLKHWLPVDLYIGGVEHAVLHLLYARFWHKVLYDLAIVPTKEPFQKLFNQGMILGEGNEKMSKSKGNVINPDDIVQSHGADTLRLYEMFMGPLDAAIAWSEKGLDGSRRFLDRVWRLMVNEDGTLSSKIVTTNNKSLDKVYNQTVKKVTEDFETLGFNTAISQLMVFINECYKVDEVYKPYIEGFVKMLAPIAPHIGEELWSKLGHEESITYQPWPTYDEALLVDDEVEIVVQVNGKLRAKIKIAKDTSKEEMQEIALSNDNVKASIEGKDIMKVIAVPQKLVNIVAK

[4] = biological target: T3, Leucine--tRNA ligase, cytoplasmic (Homo sapiens, UniProt Q9P2J5); assay: Inhibition of human LeuRS assessed as reduction in ATP consumption
T3 sequence (Q9P2J5 whole entry): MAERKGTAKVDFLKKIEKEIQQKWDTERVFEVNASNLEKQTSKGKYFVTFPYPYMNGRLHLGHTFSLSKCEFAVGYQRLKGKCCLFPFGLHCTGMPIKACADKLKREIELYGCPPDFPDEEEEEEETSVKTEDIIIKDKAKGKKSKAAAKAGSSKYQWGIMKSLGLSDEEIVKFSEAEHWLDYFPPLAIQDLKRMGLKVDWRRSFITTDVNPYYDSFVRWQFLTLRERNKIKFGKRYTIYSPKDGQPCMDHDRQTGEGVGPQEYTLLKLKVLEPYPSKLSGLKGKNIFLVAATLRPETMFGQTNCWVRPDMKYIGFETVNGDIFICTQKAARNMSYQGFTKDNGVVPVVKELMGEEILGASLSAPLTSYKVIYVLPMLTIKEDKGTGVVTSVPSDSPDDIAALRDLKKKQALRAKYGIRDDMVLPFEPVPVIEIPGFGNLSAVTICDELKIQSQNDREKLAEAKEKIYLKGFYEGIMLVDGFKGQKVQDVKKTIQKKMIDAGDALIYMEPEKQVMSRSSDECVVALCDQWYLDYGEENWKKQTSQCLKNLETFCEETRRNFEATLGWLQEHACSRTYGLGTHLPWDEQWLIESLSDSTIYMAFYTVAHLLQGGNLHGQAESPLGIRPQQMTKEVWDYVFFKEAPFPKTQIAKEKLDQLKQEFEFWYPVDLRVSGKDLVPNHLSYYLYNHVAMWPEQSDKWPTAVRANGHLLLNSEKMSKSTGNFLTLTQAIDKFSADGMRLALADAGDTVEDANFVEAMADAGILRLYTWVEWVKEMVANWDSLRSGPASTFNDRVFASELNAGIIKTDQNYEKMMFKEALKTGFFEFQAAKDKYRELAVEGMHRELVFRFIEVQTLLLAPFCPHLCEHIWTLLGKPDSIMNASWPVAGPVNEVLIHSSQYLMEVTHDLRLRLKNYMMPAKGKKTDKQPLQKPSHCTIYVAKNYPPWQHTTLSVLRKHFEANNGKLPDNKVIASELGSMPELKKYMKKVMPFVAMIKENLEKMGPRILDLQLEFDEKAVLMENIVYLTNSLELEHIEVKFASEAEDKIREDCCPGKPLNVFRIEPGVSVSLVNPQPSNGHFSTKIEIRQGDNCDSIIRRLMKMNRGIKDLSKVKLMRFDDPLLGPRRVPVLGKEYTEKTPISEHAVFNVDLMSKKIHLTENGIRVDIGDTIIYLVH

[5] = biological target: T4, Leucyl-tRNA synthetase, putative (Trypanosoma brucei brucei (strain 927/4 GUTat10.1), UniProt Q386D9); assay: Inhibition of Trypanosoma brucei LeuRS assessed as reduction in protein synthesis pretreated for 20 mins in presence of [14C]Leu followed by ATP addition measured after 15 mins by scintillation counting method
T4 sequence (Q386D9 whole entry): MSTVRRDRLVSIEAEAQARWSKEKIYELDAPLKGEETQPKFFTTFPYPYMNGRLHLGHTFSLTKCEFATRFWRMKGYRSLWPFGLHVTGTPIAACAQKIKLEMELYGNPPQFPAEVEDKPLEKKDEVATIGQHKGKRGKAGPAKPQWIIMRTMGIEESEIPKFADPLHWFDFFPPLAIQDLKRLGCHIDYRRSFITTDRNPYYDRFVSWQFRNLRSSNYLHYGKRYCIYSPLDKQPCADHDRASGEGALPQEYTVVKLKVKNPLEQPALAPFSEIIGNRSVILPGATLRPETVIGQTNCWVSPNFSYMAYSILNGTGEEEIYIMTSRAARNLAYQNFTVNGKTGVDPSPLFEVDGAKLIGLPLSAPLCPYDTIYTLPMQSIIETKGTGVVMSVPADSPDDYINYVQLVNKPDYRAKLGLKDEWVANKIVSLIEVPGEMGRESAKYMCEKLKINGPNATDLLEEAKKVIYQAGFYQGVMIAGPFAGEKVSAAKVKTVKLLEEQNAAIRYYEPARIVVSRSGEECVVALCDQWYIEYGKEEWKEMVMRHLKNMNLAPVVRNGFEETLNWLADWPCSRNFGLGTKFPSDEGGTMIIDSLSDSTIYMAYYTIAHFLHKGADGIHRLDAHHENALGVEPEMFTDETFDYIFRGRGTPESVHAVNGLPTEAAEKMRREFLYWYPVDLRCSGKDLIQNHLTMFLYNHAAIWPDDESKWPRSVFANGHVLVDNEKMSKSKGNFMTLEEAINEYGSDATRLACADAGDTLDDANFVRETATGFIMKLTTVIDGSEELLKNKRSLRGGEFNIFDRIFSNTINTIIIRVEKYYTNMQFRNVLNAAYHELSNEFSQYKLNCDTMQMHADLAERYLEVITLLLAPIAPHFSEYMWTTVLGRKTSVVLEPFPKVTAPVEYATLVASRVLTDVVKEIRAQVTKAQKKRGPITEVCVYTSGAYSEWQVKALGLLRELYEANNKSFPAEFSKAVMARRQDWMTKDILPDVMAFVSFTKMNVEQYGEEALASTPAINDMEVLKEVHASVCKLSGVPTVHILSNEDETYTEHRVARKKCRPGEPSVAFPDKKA

[6] = biological target: T3, Leucine--tRNA ligase, cytoplasmic; assay: Inhibition of human cytoplasmic LeuRS assessed as reduction in protein synthesis measured after 10 mins in presence of [3H]Leu by scintillation counting method
Leucine--tRNA ligase [7] = biological target: T1, Leucine--tRNA ligase; assay: Binding affinity to Escherichia coli LeuRS by isothermal titration calorimetric calorimetry
Escherichia coli [8] = assay: Antibacterial activity against Escherichia coli BW25113 after 18 hrs by broth microdilution method; format: functional; settings: BW25113, 18 h
Outline: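 Standard laboratory E. coli strain BW25113, wild type for efflux; MIC recorded in ug/mL. The same susceptibility testing was also run on BW25113 derivatives deleted for the multidrug efflux components tolC, acrA or acrB.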

Escherichia coli [9] = assay: Antibacterial activity against Escherichia coli ATCC 25922 after 18 hrs by broth microdilution method; format: functional; settings: ATCC 25922, 18 h
Klebsiella pneumoniae = assay: Antibacterial activity against Klebsiella pneumoniae clinical isolate after 18 hrs by broth microdilution method; format: functional
Pseudomonas aeruginosa = assay: Antibacterial activity against Pseudomonas aeruginosa PAO1 after 18 hrs by broth microdilution method; format: functional; settings: PAO1, 18 h
Acinetobacter baumannii = assay: Antibacterial activity against Acinetobacter spp ATCC 19606 after 18 hrs by broth microdilution method; format: functional; settings: ATCC 19606 = CIP 70.34 = JCM 6841, 18 h
Enterobacter cloacae = assay: Antibacterial activity against Enterobacter cloacae clinical isolate after 18 hrs by broth microdilution method; format: functional
Staphylococcus aureus = assay: Antibacterial activity against Staphylococcus aureus JE2 after 18 hrs by broth microdilution method; format: functional; settings: JE2, 18 h
Escherichia coli [10] = assay: Antibacterial activity against Escherichia coli BW25113 harboring tolC deletion mutant after 18 hrs by broth microdilution method; format: functional, organism-based
Outline: (§1)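 MIC (ug/mL) against single-gene deletion derivatives of the standard laboratory E. coli strain BW25113 lacking multidrug efflux components (ΔacrA, ΔacrB, ΔtolC). The parent BW25113 strain was tested alongside.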

Escherichia coli [11] = assay: Antibacterial activity against Escherichia coli BW25113 harboring AcrA deletion mutant after 18 hrs by broth microdilution method; format: functional, organism-based; outline: as §1
Escherichia coli [12] = assay: Antibacterial activity against Escherichia coli BW25113 harboring AcrB deletion mutant after 18 hrs by broth microdilution method; format: functional, organism-based; outline: as §1

In the case of `CC(C)C[C@H](N)C(=O)NS(=O)(=O)c1cccc(-c2cccc(N)n2)c1`, the Kd (Leucine--tRNA ligase [1]) is reported as 0.0139 µM, the IC50 (Leucine--tRNA ligase [2]) is reported as 0.023 µM and the IC50 (Leucine--tRNA ligase [3]) is reported as 1.7 µM. The IC50 [4] was 0.85 µM.

`CC(C)C[C@H](N)C(=O)NS(=O)(=O)c1ccc2ccccc2c1` was tested, and the Kd (Leucine--tRNA ligase [1]) was 0.064 µM and the IC50 [4] was 0.22 µM.

In the case of `CC(C)C[C@H](N)C(=O)NS(=O)(=O)c1cccc(-c2cc(-c3ccccc3)nc(N)n2)c1`, the Kd (Leucine--tRNA ligase [1]) is reported as 0.056 µM, the IC50 (Leucine--tRNA ligase [2]) is reported as 0.224 µM and the IC50 (Leucine--tRNA ligase [3]) is reported as 3.6 µM. For the same compound, the IC50 [4] was 0.033 µM.

Compound `CC(C)C[C@H](N)C(=O)NS(=O)(=O)c1cccc(-c2ccnc(N)c2)c1` has a Kd (Leucine--tRNA ligase [1]) of 0.0128 µM, an IC50 (Leucine--tRNA ligase [2]) of 0.014 µM and an IC50 (Leucine--tRNA ligase [3]) of 0.65 µM. The IC50 [4] was 0.49 µM.

In the case of `CC(C)C[C@H](N)C(=O)NS(=O)(=O)c1cccc(NC(=S)NC(=O)COc2ccc(Br)cc2Cl)c1`, the IC50 [5] is reported as 1.1 µM and the IC50 [6] is reported as 4.5 µM.

`CC(C)C[C@H](N)C(=O)NS(=O)(=O)c1cccc(-c2ccccc2)c1` was tested, and the Kd (Leucine--tRNA ligase [1]) was 0.0102 µM, the IC50 (Leucine--tRNA ligase [3]) was 0.64 µM and the IC50 [4] was 3.4 µM.

For `CC(C)C[C@H](N)C(=O)NS(=O)(=O)c1cccc(-c2ccncc2)c1`, the Kd (Leucine--tRNA ligase [1]) was 0.0109 µM, the IC50 (Leucine--tRNA ligase [3]) was 0.92 µM and the IC50 [4] was 1.2 µM.

In the case of `CC(C)C[C@H](N)C(=O)NS(=O)(=O)c1ccccc1`, the Kd (Leucine--tRNA ligase [7]) is reported as 0.0929 µM, the IC50 [4] is reported as 1.1 µM and the MIC (Escherichia coli [8]) is reported as > 128 mg/L. It also gave an MIC (Escherichia coli [9]) of 8 mg/L (≈ 29.6 µM), an MIC (Klebsiella pneumoniae) of 64 mg/L (≈ 237 µM) and an MIC (Pseudomonas aeruginosa) of 64 mg/L (≈ 237 µM). For the same compound, the MIC (Acinetobacter baumannii) was 64 mg/L (≈ 237 µM), the MIC (Enterobacter cloacae) was 128 mg/L (≈ 473 µM) and the MIC (Staphylococcus aureus) was > 256 mg/L. The Activity (Escherichia coli [10]) was “Active”.

`Cc1cc(-c2cccc(S(=O)(=O)NC(=O)[C@@H](N)CC(C)C)c2)nc(N)n1` gave a Kd (Leucine--tRNA ligase [1]) of 0.01 µM, an IC50 (Leucine--tRNA ligase [2]) of 0.041 µM and an IC50 (Leucine--tRNA ligase [3]) of 4.4 µM. The IC50 [4] was 0.16 µM, the Activity (Escherichia coli [10]) was “Active” and the Activity (Escherichia coli [11]) was “Active”. The Activity (Escherichia coli [12]) was “Active”.

`CC(C)C[C@H](N)C(=O)NS(=O)(=O)c1cccc(-c2ccnc(N)n2)c1` showed a Kd (Leucine--tRNA ligase [1]) of 0.0145 µM, an IC50 (Leucine--tRNA ligase [3]) of 9.2 µM and an IC50 [4] of 3.9 µM.

In the case of `Cc1cc(-c2cccc(S(=O)(=O)NC(=O)[C@@H](N)CC(C)C)c2)ncn1`, the Kd (Leucine--tRNA ligase [1]) is reported as 0.022 µM, the IC50 (Leucine--tRNA ligase [2]) is reported as 0.047 µM and the IC50 (Leucine--tRNA ligase [3]) is reported as 2.7 µM. It also gave an IC50 [4] of 2 µM.
